# procasp3 activ: activates human procaspase-3; P42574; recombinant procaspase-3 D3A, Ac-DEVD-pNA absorbance 405 nm; activation, % at 8.5 µM; actives 0.11% (n = 330,000); AID 463141;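 active = activation above the mean of all tested compounds plus 3 SD, cut at about 21% in these data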;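 also: 0% = DMSO alone and 100% = DMSO wells spiked with extra 5 µM PC-3 D3A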
# Target sequence (P42574 whole entry D9A/D28A/D175A): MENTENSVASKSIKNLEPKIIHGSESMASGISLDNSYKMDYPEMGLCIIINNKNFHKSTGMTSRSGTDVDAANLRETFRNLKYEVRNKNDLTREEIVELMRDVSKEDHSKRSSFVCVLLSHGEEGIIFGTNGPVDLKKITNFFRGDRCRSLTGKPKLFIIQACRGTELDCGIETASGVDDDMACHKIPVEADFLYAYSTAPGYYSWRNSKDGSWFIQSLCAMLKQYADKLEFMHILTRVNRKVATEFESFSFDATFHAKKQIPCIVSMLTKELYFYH
#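 Technique: 405 nm absorbance of p-nitroaniline, reads at 0 and 120 min; Test system: Procaspase-3 D3A mutant; Incubation: 1 h enzyme-compound preincubation, then 2 h substrate reaction, 25 °C; Repeats: singlicate, each compound tested once; Benchmarks: low control DMSO wells, high control DMSO plus 5 µM PC-3 D3A.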
# proCasp7 act: counter-screen for procaspase-3 activators: activators of human procaspase-7. P55210. recombinant procaspase-7, Ac-DEVD-pNA absorbance 405 nm; D23A/D198A/D206A triple mutant, cannot self-cleave; scale: DMSO 0, 5 µM enzyme 100. activation, % at 8.5 µM. actives 0.093% (n = 330,000). AID 463210;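 active = percent activation above the screen-wide mean plus 3 SD, cut at about 25% in these data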
# Target sequence (P55210 whole entry D23A/D198A/D206A): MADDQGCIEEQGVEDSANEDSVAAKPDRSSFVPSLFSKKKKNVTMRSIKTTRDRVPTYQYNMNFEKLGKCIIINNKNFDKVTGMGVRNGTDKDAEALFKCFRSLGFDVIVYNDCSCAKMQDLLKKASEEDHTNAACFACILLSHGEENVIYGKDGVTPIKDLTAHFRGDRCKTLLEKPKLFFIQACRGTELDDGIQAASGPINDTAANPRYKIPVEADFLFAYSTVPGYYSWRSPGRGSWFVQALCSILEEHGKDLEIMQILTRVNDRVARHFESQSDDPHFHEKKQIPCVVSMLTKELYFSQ
#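 Assay system – Uncleavable procaspase-7 mutant enzyme · Quantity – 2 µM procaspase-7 mutant as dispensed · Times – 1 h preincubation, 2 h reaction · Dosing – single nominal 8.5 µM compound dose, 0.8% DMSO final · Buffer or medium – Zinc-free 50 mM HEPES buffer, pH 7.4, with NaCl and Triton X-100 · Detection – Epi-absorbance of released pNA at 405 nm, two timepoints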
# Bfl-1 A1 inh: inhibitors of the anti-apoptotic protein A1, read as caspase activation; MEF A1-2A-BIM cells, Caspase-Glo 3/7 luminescence, 3 h; percent of clofoctol response, vehicle zero; AID 2462; actives 0.066% (n = 330,000); caspase activation, % (no concentration beside the values);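 active = over half of replicate activation scores above 10%, or exactly half above 10 with the replicate mean above 10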
# Rce1 inhib: yeast Ras-converting enzyme inhibition; yeast membranes, quenched prenylated peptide cleavage fluorescence; calls only; actives 0.27% (n = 290,000); AID 2563;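 active = fall in fluorescence gain of 50% or more versus controls, with final raw signal at or below 3038400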;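 also: plate controls were neutral control wells for no effect and wells lacking membranes for full effect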
# PolyA inhibitor: inhibitors of polyadenylation in S. cerevisiae; actives 0.02% (n = 300,000); AID 1875; activity score, % at 12 µM; S. cerevisiae SKY197-pL101 polyadenylation reporter, beta-gal luminescence; efflux-impaired pdr1/pdr3 knockout yeast; score 100 = 6 SD above DMSO;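 active = lowest replicate activity score at least 50, where 100 means six control SD above control mean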;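 also: yeast exposed to compound for 9 h at 30 °C; higher score means more reporter readthrough which indicates perturbed polyadenylation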
# The depositor's hits bear a star; i = inactive; . = no result given; + = active, no number; ! = not active in a repeat. Hits are enriched below; roughly 0.48% of the tested compounds scored in any of these assays.
SMILES,procasp3 activ,proCasp7 act,Bfl-1 A1 inh,Rce1 inhib,PolyA inhibitor
O=c1c2ccccc2nc2n1CCCCN2,-14.5,-1.1,0.0,+,2.5
COc1ccccc1Nc1nc2ccc(C)cc2cc1C#N,16.1,5.8,0.5,i,-12.1
Cc1ccc(C(=O)/C=C/c2ccc3ncccc3c2)cc1,3.4,8.5,-0.4,i,2.7
Cc1ccc2c(CN3CCN(Cc4ccc5c(c4)OCO5)CC3)cc(=O)oc2c1C,-2.4,7.3,0.3,+!,2.5
CCOc1cccc(C(=O)Nc2cccc(-c3nnc(-c4ccc(C)cc4)o3)c2)c1,7.2,5.5,19.8*,i,4.8
CC(=O)N[C@@H](C)c1nc2ccccc2n1CCCN1CCN(c2nc(-c3ccc(C)cc3)cs2)CC1,5.3,-5.7,0.6,+,0.3
COc1ccc(N2C(=O)CSC2c2cccc(F)c2)cc1 (centres undefined),-5.6,-1.2,1.0,i,-6.5
COc1cc(NC(=O)c2ccccc2)c(OC)cc1NC(=O)Cc1ccc(Br)cc1,13.7,17.5,11.8*,i,9.0
CCOC(=O)C1=C(C)NC(C)=C(C(=O)OCC)C1c1ccccc1/C=C/C(=O)OC(C)(C)C,17.6,29.9*,-0.6,i,8.8
Clc1ccc(C2=NN(c3ccccc3)C(c3ccco3)C2)cc1 (centres undefined),-18.5,-25.3,-0.8,i,-13.7
Cn1cc(CCC(=O)N2CCCC(C(=O)c3cccc4ccccc34)C2)cn1 (centres undefined),0.2,7.5,0.3,i,.
O=C(NCCOc1ccc(Cl)cc1)c1ccco1,5.7,1.7,0.2,i,3.1
CCc1nnc(NC(=O)c2c(-c3ccccc3)noc2C)s1,2.5,-10.6,0.9,i,-19.5
Cc1c(O)ccc2c(CN3CCN(CCO)CC3)cc(=O)oc12,18.6,19.3,0.0,i,16.2
CC(C)NC(=O)CCc1nnc(Cc2cccc(C(F)(F)F)c2)o1,-1.7,2.2,-1.5,i,-14.8
CCCC(=O)N1CCN(c2ccc(NC(=O)c3cc4ccccc4o3)cc2Cl)CC1,-0.9,2.4,-0.6,+,-7.4
CCN(CC)S(=O)(=O)c1cccc(-c2n[nH]c(=S)n2Cc2ccccc2)c1,-17.9,-33.0,0.0,+,-4.8
Nc1[nH]nc2nc3ccccc3cc12,-1.4,-2.8,0.1,i,13.7
CCOC(=O)C[n+]1ccc2c([nH]c3ccccc32)c1C,0.1,-3.3,0.2,+,-1.9
O=c1ccc(C(F)(F)F)cn1Cc1cc(=O)n2cc(Br)ccc2n1,4.9,-4.8,0.5,i,12.4
O=C(CC(Nc1ccc(F)cc1)c1ccccc1)c1ccccc1 (centres undefined),6.5,-1.8,0.0,+,-19.7
COc1ccc2cc(C(=O)C3CCCN(C(=O)CCc4cnn(C)c4)C3)ccc2c1 (centres undefined),4.7,-5.2,0.9,+,7.2
Cc1ccc(S(=O)(=O)N(C)CC(=O)NNC(=O)CCC(=O)c2ccc(F)cc2)cc1,1.9,3.7,0.3,.,.
C#CCOCCOCCOCCNc1nc(N2CCN(C(=O)CCCCCCCCCCNC(=O)[C@H]([C@@H](C)CC)n3cc(CCCCCN)nn3)CC2)nc(N2CCN(C(=O)CCCCCCCCCCNC(=O)[C@@H]([C@H](C)CC)n3cc(CCCCCN)nn3)CC2)n1,-8.3,-3.2,6.6*,.,.
CN(CC(=O)NCc1cccs1)CC(=O)Nc1ccc(F)c(F)c1F,1.0,-8.9,-1.0,.,-3.7
SMILES,procasp3 activ,proCasp7 act,Bfl-1 A1 inh,Rce1 inhib,PolyA inhibitor
Cc1ccc(C)c(NC(=S)NC(NC(=O)Cc2cccc3ccccc23)C(Cl)(Cl)Cl)c1 (centres undefined),-4.8,-2.5,11.6*,i,0.6
COc1ccc(-c2nc(SC(C)C(=O)NCC3CCCO3)n[nH]2)cc1 (centres undefined),7.9,8.1,-0.2,i,3.4
CCOC(=O)C1CCN(c2cc(C)nc3cc(-c4cccc(F)c4)nn23)CC1,26.1*,30.6*,0.1,.,.
O=C(CSc1nc2ccccc2c(=O)n1Cc1ccccc1)Nc1ccc(Br)cc1C(=O)O,0.3,-2.7,0.5,.,3.0
COc1ccc(C2CC(c3cccc(Br)c3)=NN2c2ccc(S(N)(=O)=O)cc2)cc1 (centres undefined),-4.0,-42.0,.,.,.
Nc1c(C(=O)NCc2ccccc2)c2nc3ccccc3nc2n1CCCN1CCOCC1,3.0,-5.7,-0.8,i,9.3
CCc1ccc(C2C3=C(CC(C)(C)CC3=O)Nc3c2c(=O)[nH]c2nc(C)nn32)cc1 (centres undefined),-4.9,7.6,6.1*,i,2.9
CCN(CC)S(=O)(=O)c1cccc(-c2n[nH]c(=S)n2CC(C)C)c1,-3.8,-27.0,-0.1,i,3.4
CCN(CC)c1nc(N)c2c(N)nc(OC)cc2c1C#N,-8.1,-17.1,-0.2,+,-1.9
COc1ccc(NS(=O)(=O)c2cccc(NC(=O)c3cnccn3)c2)cc1Br,2.8,4.4,0.0,i,-14.0
Cc1ccc2[nH]c3c(c2c1)CCCC3C(N)=O (centres undefined),-3.0,-1.5,0.1,i,2.0
Clc1ccc(C2=C3CCCCn4c(-c5ccccc5)c[n+](c43)C2)cc1,7.5,-0.8,1.8,i,-0.4
Cc1ccccc1/C=C/C(=O)c1ccc([N+](=O)[O-])o1,-8.2,-8.5,10.9*,i,8.1
O=C(Nc1cccc(N2C(=O)C=CC2=O)c1)c1cccs1,-25.1,-41.1,1.5,i,1.7
CCC(C)(C)c1ccc(OCCCC[n+]2cccc(C)c2)c(C(C)(C)CC)c1,.,.,.,+,-15.5
Cc1ccc(-n2c(C)cc(/C=C3/SC(=O)N(CC(=O)N4CCOCC4)C3=O)c2C)nc1,8.7,2.0,0.2,i,2.3
O=C(Cn1c(=O)oc2cccnc21)Nc1ccc(C(F)(F)F)cc1,-0.8,-0.4,0.2,i,-6.5
O=C1C=CC(=O)N1c1cccc(-c2ccccc2)c1,-31.9,-25.1,12.7*,i,-116.4
O=C(COC(=O)CCc1ccccc1)NNC(=O)c1ccccc1,-6.0,1.2,0.5,.,.
COC(=O)[C@]1(C)N[C@H](CN(C)C(=O)Nc2ccccc2)[C@@H]2C(=O)N(Cc3ccccc3)C(=O)[C@@H]21,11.9,3.6,0.5,.,.
CN(C)CCCN(C(=O)c1cc2cc([N+](=O)[O-])ccc2s1)c1nc2cc3c(cc2s1)OCCO3,-4.8,-1.3,8.4*,i,-1.1
OCCCNc1ncnc2sc(-c3ccccc3)cc12,-1.5,2.1,0.0,+,3.9
O=S(=O)(Nc1cc(S(=O)(=O)N2CCOCC2)ccc1NCC1CCCO1)c1ccccc1F (centres undefined),0.7,-14.6,-0.4,.,.
COc1cc(NC(=O)c2ccc(Br)cc2)c(OC)cc1NC(=O)c1ccccc1,-4.1,9.7,0.8,i,8.2
COc1ccc(CNC(=O)c2c(N)n(CCCN3CCOCC3)c3nc4ccccc4nc23)cc1,1.0,-0.8,-0.1,+,-3.1

# Screening results: PubChem BioAssay, several laboratories
